The source made the active and inactive calls. The rule behind the calls is not given here.
Key:
Rattus norvegicus = assay: Antihypertensive activity in spontaneous hypertensive rat model assessed as reduction in mean blood pressure at 10 mg/kg, po administered for 2 hrs; assay type: functional, organism-based
How it was run: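 Male SHRs were randomized, n = 6 per group. Compound was suspended in DMSO/oleic acid (1:4) and given by oral gavage; vehicle controls got the same volume of solvent. SBP and DBP were recorded in conscious animals by noninvasive tail-artery manometry. MBP = (SBP − DBP)/3 + DBP. Data are mean ± SEM, with p < 0.05 taken as significant.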

[1] = target: T1, Type-1 angiotensin II receptor A (Rattus norvegicus, UniProt P25095); assay: Displacement of [125I]-Ang II from Angiotensin 2 type-1A receptor in rat vascular smooth muscle cells after 150 mins by gamma counting method
T1 sequence (P25095 whole entry): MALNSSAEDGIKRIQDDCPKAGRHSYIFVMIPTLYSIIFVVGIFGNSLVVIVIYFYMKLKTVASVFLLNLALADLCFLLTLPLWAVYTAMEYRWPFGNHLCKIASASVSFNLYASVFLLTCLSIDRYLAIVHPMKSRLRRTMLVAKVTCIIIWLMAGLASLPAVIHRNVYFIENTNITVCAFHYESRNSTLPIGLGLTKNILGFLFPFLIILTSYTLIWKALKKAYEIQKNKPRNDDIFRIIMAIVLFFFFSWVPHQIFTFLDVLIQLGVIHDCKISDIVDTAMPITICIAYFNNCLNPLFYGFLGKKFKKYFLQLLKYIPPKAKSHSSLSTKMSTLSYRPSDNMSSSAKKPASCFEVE
How it was run: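 Rat vascular smooth muscle cells (passages 3–6) were seeded at 10⁶ cells/well and grown at 37 °C in 5% CO₂. Nonspecific binding was taken with 1 µM Ang II. Cells were washed three times, lysed 10 min in 0.1 M NaOH, and bound radioactivity was gamma counted.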

**Q.** CCCCc1nc(Cl)c(CO)n1Cc1ccc(-c2ccccc2-c2nnn[nH]2)cc1 was tested. Which Activity (Rattus norvegicus) did it give?
**A.** The Activity was “Active”.

**Q.** With CCCCc1nc(Cl)c(CO)n1Cc1ccc(-c2ccccc2-c2noc(=O)[nH]2)cc1 as the compound, how does the IC50 [1] read?
**A.** Its IC50 is 5.94 nM.

**Q.** What about the Ki [1] of the same compound?
**A.** Its Ki is 4.3 nM.

— ChEMBL document CHEMBL3784931, “Synthesis and evaluation of novel angiotensin II receptor 1 antagonists as anti-hypertension drugs” (Bioorg Med Chem, 2016)
